Assay results: ChEMBL document CHEMBL3102842, “Direct synthesis of C3-mono-functionalized oxindoles from N-unprotected 2-oxindole and their antileishmanial activity” (Bioorg Med Chem, 2014)
In brackets after ≈: the same amount, converted by molar mass.

Tests used:
[1] = Therapeutic index, ratio of TC50 for mouse RAW264.7 cells to EC50 for Leishmania infantum zymodeme MON-1 axenic amastigotes; conditions: read-out: TI
Procedure, shortened: (§1)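 Index calculated as TC50 on RAW 264.7 macrophages (MTT assay) divided by EC50 on L. infantum promastigotes or axenic amastigotes, using the same incubation time (24 or 48 h) for both.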

[2] = Therapeutic index, ratio of TC50 for mouse RAW264.7 cells to EC50 for Leishmania infantum zymodeme MON-1 axenic amastigotes after 48 hrs; conditions: read-out: TI; procedure, shortened: as §1
Leishmania infantum [3] = test: Antileishmanial activity against Leishmania infantum zymodeme MON-1 promastigotes assessed as parasite survival after 48 hrs; type: functional, organism-based; conditions: zymodeme MON-1, 48 h
Procedure, shortened: (§2)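 Log-phase promastigotes from 26 °C Schneider's Drosophila medium with 10% heat-inactivated FCS, pH 7.2, adjusted to 5×10^6 parasites/mL. Compounds in DMSO (≤1% v/v) at 10–100 µg/mL, incubated at 26 °C. Surviving promastigotes counted in a Neubauer chamber and compared with drug-free controls.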

[4] = Therapeutic index, ratio of TC50 for mouse RAW264.7 cells to EC50 for Leishmania infantum zymodeme MON-1 promastigotes after 24 hrs; conditions: read-out: TI; procedure, shortened: as §1
Leishmania infantum [5] = test: Antileishmanial activity against Leishmania infantum zymodeme MON-1 promastigotes assessed as parasite survival after 24 hrs; type: functional, organism-based; conditions: zymodeme MON-1, 24 h; procedure, shortened: as §2
Leishmania infantum [6] = test: Antileishmanial activity against Leishmania infantum zymodeme MON-1 axenic amastigotes assessed as parasite survival after 48 hrs; type: functional, organism-based; conditions: zymodeme MON-1, 48 h
Procedure, shortened: (§3)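 Axenic amastigotes grown cell-free at 37 °C, 5% CO2 in MAA/20 (modified medium 199 with Hank's salts, tryptocasein, glucose, glutamine, NaHCO3, hemin, 25 mM HEPES, pH 6.5, 20% heat-inactivated FBS). Compounds in DMSO (≤1% v/v) at 10–100 µg/mL, 37 °C. Viability read after TO-PRO-3 staining (10 min, room temperature) by ImageStream imaging cytometry, ≥10,000 events per sample.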

[7] = Therapeutic index, ratio of TC50 for mouse RAW264.7 cells to EC50 for Leishmania infantum zymodeme MON-1 promastigotes after 48 hrs; conditions: read-out: TI; procedure, shortened: as §1
Leishmania infantum [8] = test: Antileishmanial activity against Leishmania infantum zymodeme MON-1 axenic amastigotes assessed as parasite survival after 24 hrs; type: functional, organism-based; conditions: zymodeme MON-1, 24 h; procedure, shortened: as §3
[9] = Cytotoxicity against mouse RAW264.7 cells after 48 hrs by MTT assay; type: cell-based; conditions: read-out: TC50
Procedure, shortened: (§4)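 RAW 264.7 cells in RPMI 1640 with L-glutamine, 10% FBS and penicillin/streptomycin, seeded at 1×10^5 cells/well and left to adhere overnight at 37 °C, 5% CO2. Compounds at 10, 50 and 100 µg/mL, 37 °C. MTT (5 mg/mL) added for 4 h, formazan dissolved in DMSO, A540 read. Survival expressed as percent of untreated control, in triplicate. TC50 taken as the 50% macrophage-death concentration.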

[10] = Cytotoxicity against mouse RAW264.7 cells after 24 hrs by MTT assay; type: cell-based; conditions: read-out: TC50; procedure, shortened: as §4
Leishmania infantum [11] = test: Antileishmanial activity against Leishmania infantum zymodeme MON-1 promastigotes assessed as parasite survival at 10 to 100 ug/ml after 48 hrs; type: functional; procedure, shortened: as §2

Compound	selectivity ratio [1]	selectivity ratio at 48 h [2]	EC50 (Leishmania infantum [3]) [µg/mL]	EC95 (Leishmania infantum [3]) [µg/mL]	selectivity ratio at 24 h [4]	EC50 (Leishmania infantum [5]) [µg/mL]	EC95 (Leishmania infantum [5]) [µg/mL]	EC50 (Leishmania infantum [6]) [µg/mL]	EC95 (Leishmania infantum [6]) [µg/mL]	selectivity ratio at 48 h [7]	EC50 (Leishmania infantum [8]) [µg/mL]	EC95 (Leishmania infantum [8]) [µg/mL]	CC50 at 48 h [9] [µg/mL]	CC50 at 24 h [10] [µg/mL]	Activity (Leishmania infantum [11]) [%]
Cc1ccc([C@H](CC(=O)c2ccccc2)[C@H]2C(=O)Nc3ccccc32)cc1 (relative stereo)	1.6	1.3	51.6 (≈ 145 µM)	96 (≈ 270 µM)	1.5	62 (≈ 174 µM)	111 (≈ 312 µM)	48.4 (≈ 136 µM)	94.3 (≈ 265 µM)	1.3	60.1 (≈ 169 µM)	99.5 (≈ 280 µM)	67.6 (≈ 190 µM)	93.3 (≈ 262 µM)	–
O=C1C[C@@H](c2ccc(Cl)cc2)C2(C(=O)Nc3ccccc32)[C@H](c2ccc(Cl)cc2)C1	2.1	4.4	5.1 (≈ 11.7 µM)	72.1 (≈ 165 µM)	1.8	23.4 (≈ 53.6 µM)	77.1 (≈ 177 µM)	4.9 (≈ 11.2 µM)	69.9 (≈ 160 µM)	4.2	21 (≈ 48.1 µM)	75.2 (≈ 172 µM)	21.3 (≈ 48.8 µM)	44 (≈ 101 µM)	>74
O=C1Cc2ccccc2N1 [OXINDOLE]	0.6	2.2	72.4 (≈ 544 µM)	146 (≈ 1100 µM)	0.5	232 (≈ 1750 µM)	447 (≈ 3360 µM)	69.5 (≈ 522 µM)	136 (≈ 1020 µM)	2.1	199 (≈ 1490 µM)	430 (≈ 3230 µM)	154 (≈ 1160 µM)	126 (≈ 945 µM)	–
COc1ccc([C@@H]2CC(=O)C[C@@H](c3ccc(OC)cc3)C23C(=O)Nc2ccccc23)cc1	3.8	3.4	16.2 (≈ 37.9 µM)	75.2 (≈ 176 µM)	3.3	23.9 (≈ 55.9 µM)	82.4 (≈ 193 µM)	15.1 (≈ 35.3 µM)	74.8 (≈ 175 µM)	3.1	21 (≈ 49.1 µM)	79.3 (≈ 185 µM)	51 (≈ 119 µM)	80.5 (≈ 188 µM)	>74
COc1ccc([C@H](CC(=O)c2ccccc2)[C@H]2C(=O)Nc3ccccc32)cc1 (relative stereo)	1.7	2.7	14.2 (≈ 38.2 µM)	74 (≈ 199 µM)	1.3	29.7 (≈ 80 µM)	78.5 (≈ 211 µM)	13.1 (≈ 35.3 µM)	71.2 (≈ 192 µM)	2.5	24.2 (≈ 65.2 µM)	75.4 (≈ 203 µM)	35.4 (≈ 95.3 µM)	41 (≈ 110 µM)	–
O=C(/C=C/c1ccccc1)c1ccccc1 [CHALCONE]	5.5	23.7	1.5 (≈ 7.2 µM)	71.1 (≈ 341 µM)	4.9	5.7 (≈ 27.4 µM)	83.5 (≈ 401 µM)	1.3 (≈ 6.24 µM)	69.9 (≈ 336 µM)	20.1	5.1 (≈ 24.5 µM)	79.5 (≈ 382 µM)	30.7 (≈ 147 µM)	28.1 (≈ 135 µM)	–
O=C(CC(c1ccc(Cl)cc1)C1C(=O)Nc2ccccc21)c1ccccc1 (configuration not stated)	2	3.5	11.5 (≈ 30.6 µM)	73.6 (≈ 196 µM)	1.8	19.7 (≈ 52.4 µM)	76.5 (≈ 204 µM)	10.1 (≈ 26.9 µM)	70.2 (≈ 187 µM)	3	18.5 (≈ 49.2 µM)	74 (≈ 197 µM)	35 (≈ 93.1 µM)	36.9 (≈ 98.2 µM)	–
Cc1ccc([C@@H]2CC(=O)C[C@@H](c3ccc(C)cc3)C23C(=O)Nc2ccccc23)cc1	10.6	20.3	2 (≈ 5.06 µM)	71.4 (≈ 181 µM)	10.2	6.1 (≈ 15.4 µM)	72.1 (≈ 182 µM)	1.9 (≈ 4.8 µM)	69.9 (≈ 177 µM)	18.7	5.9 (≈ 14.9 µM)	69.4 (≈ 175 µM)	38.6 (≈ 97.6 µM)	62.8 (≈ 159 µM)	>74
O=C1C[C@@H](c2ccccc2)C2(C(=O)Nc3ccccc32)[C@H](c2ccccc2)C1	3.1	11.4	6.9 (≈ 18.8 µM)	73.2 (≈ 199 µM)	2.9	29.8 (≈ 81.1 µM)	86.1 (≈ 234 µM)	5.7 (≈ 15.5 µM)	74.1 (≈ 202 µM)	9.4	28.5 (≈ 77.6 µM)	78.3 (≈ 213 µM)	65.2 (≈ 177 µM)	88.8 (≈ 242 µM)	>74
O=C(CC(c1cccc(Cl)c1)C1C(=O)Nc2ccccc21)c1ccccc1 (configuration not stated)	6.3	9.3	13.2 (≈ 35.1 µM)	74 (≈ 197 µM)	6.1	31.6 (≈ 84.1 µM)	85.5 (≈ 227 µM)	12.5 (≈ 33.3 µM)	71.5 (≈ 190 µM)	8.8	30.5 (≈ 81.1 µM)	80.2 (≈ 213 µM)	116 (≈ 309 µM)	193 (≈ 514 µM)	–
O=C(C[C@@H](c1ccccc1)[C@H]1C(=O)Nc2ccccc21)c1ccccc1 (relative stereo)	4.7	11.2	6.3 (≈ 18.5 µM)	72.1 (≈ 211 µM)	4.4	16.2 (≈ 47.5 µM)	77.8 (≈ 228 µM)	5.9 (≈ 17.3 µM)	69.4 (≈ 203 µM)	10.6	15.3 (≈ 44.8 µM)	75.6 (≈ 221 µM)	66.6 (≈ 195 µM)	71.6 (≈ 210 µM)	–
C[C@@H]1[C@H](O)[C@@H](C)/C=C/C=C/C=C/C=C/C=C/C=C/C=C/[C@H](O[C@@H]2O[C@H](C)[C@@H](O)[C@H](N)[C@@H]2O)C[C@@H]2O[C@](O)(C[C@@H](O)C[C@@H](O)[C@H](O)CC[C@@H](O)C[C@@H](O)CC(=O)O[C@H]1C)C[C@H](O)[C@H]2C(=O)O [AMPHOTERICIN B]	39.1	8.2	0.4 (≈ 0.433 µM)	3.9 (≈ 4.22 µM)	35.1	0.55 (≈ 0.595 µM)	3.9 (≈ 4.22 µM)	0.4 (≈ 0.433 µM)	3.4 (≈ 3.68 µM)	8.2	0.5 (≈ 0.541 µM)	3.9 (≈ 4.22 µM)	3.1 (≈ 3.35 µM)	19.6 (≈ 21.2 µM)	–
